These results are taken from ChEMBL document CHEMBL5260824, “9-Deazapurines as Broad-Spectrum Inhibitors of the ABC Transport Proteins P-Glycoprotein, Multidrug Resistance-Associated Protein 1, and Breast Cancer Resistance Protein” (J Med Chem, 2017).

One series concerns P-gp (ABCB1). Description: Therapeutic index, ratio of GI50 for antiproliferative activity against human A2780 ADR cells to IC50 for inhibition of P-gp (unknown origin). Format: toxicity, cell-based. An outline of the steps: (§1)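 Ratio of MTT-assay GI50 to transport-inhibition IC50, both in the resistant line. GI50 comes from 72 h exposure at 37 °C to dilutions up to 1000 µM, with medium as 100% and 10% DMSO as 0% viability. IC50 comes from calcein AM (A2780/ADR), daunorubicin (H69AR) or pheophorbide A (MDCK II BCRP) accumulation.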

Series [1] has as its system BCRP (ABCG2). Description: Therapeutic index, ratio of GI50 for antiproliferative activity against dog MDCK-II-BCRP cells to IC50 for inhibition of BCRP (unknown origin) expressed in dog MDCK-II cells. The series is classed as toxicity, cell-based. An outline of the steps: as §1
The target of series [2] is T1, BCRP (ABCG2) (Homo sapiens, UniProt Q9UNQ0).
T1 sequence (Q9UNQ0 whole entry): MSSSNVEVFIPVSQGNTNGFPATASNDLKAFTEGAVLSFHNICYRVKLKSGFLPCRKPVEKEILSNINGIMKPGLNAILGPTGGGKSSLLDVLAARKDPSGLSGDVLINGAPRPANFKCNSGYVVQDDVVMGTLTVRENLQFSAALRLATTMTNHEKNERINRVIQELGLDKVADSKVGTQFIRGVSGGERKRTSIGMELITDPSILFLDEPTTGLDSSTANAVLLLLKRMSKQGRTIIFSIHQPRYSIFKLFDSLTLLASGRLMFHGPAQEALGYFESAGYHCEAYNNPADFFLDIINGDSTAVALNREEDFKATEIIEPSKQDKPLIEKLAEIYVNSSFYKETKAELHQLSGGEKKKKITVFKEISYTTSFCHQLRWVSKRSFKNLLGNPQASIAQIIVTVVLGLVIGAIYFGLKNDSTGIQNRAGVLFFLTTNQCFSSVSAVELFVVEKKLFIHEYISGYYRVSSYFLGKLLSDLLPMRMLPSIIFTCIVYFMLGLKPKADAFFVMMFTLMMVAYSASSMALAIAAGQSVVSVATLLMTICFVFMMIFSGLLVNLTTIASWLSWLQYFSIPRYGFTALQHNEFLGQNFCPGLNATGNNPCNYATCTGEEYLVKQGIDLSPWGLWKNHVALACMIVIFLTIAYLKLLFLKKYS
Description: Inhibition of BCRP (unknown origin) expressed in dog MDCK-II cells at 10 uM using pheophorbide A as substrate preincubated for 20 mins followed by substrate addition and measured after 120 mins by flow cytometry analysis relative to control. The series is classed as cell-based. The settings on record: probe pheophorbide A. An outline of the steps: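 MDCK II cells transfected with human wild-type BCRP cDNA C-terminally fused to GFP, grown in DMEM/10% FBS. About 45,000 cells per well preincubated 20 min at 37 °C, 5% CO2 with compound (100 nM–100 µM added solutions), then pheophorbide A (5 µM solution added) for 120 min to steady state. Resuspended; flow cytometry, 488 nm excitation, FL3 (≥670 nm); GFP in FL1. Reference inhibitor 24 at 10 µM = 100%.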

Series [3] has as its system H69AR. Description: Sensitization of human NCI-H69AR cells expressing MRP1 assessed as maximal sensitivity at 10 uM relative to control. Format: functional. A digest of the protocol: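 Resistant lines were exposed to daunorubicin (A2780/ADR, H69AR) or SN-38 (MDCK II BCRP) over 10 nM–10 µM final, with or without modulator, for 72 h. Viability was read by MTT. Potentiation factor is GI50 without modulator over GI50 with modulator. Maximal sensitization is pf at 10 µM divided by the native resistance factor, in percent.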

Series [4] concerns H69AR. Description: Reversal of drug resistance in human NCI-H69AR cells expressing MRP1. The series is classed as functional, cell-based. A digest of the protocol: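 Cells seeded per well (A2780/ADR 8,000; H69AR 20,000; MDCK II BCRP 3,000) with test compound at 1, 10 or 100 µM solutions added before cells. Daunorubicin (P-gp, MRP1) or SN-38 (BCRP) added to final 10 nM–10 µM. 72 h at 37 °C, then MTT viability read at 570 nm. GI50 from variable-slope nonlinear fits, compared with parental lines; three independent experiments in duplicate.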

Series [5] addresses Multidrug resistance-associated protein 1 (Homo sapiens, UniProt P33527). Description: Inhibition of MRP1 in human NCI-H69AR cells incubated for 180 mins in presence of daunorubicin by flow cytometry analysis. Format: cell-based. An outline of the steps: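 H69AR cells (doxorubicin-selected small cell lung cancer, RPMI-1640/20% FBS), about 60,000 per well, preincubated 15 min with compound (100 nM–100 µM added solutions, in unsupplemented medium), then daunorubicin (30 µM solution added); steady state after 180 min, 37 °C, 5% CO2. Cells resuspended; flow cytometry, 488 nm excitation, FL3 (≥670 nm). Reference inhibitor 75 at 10 µM = 100%; Imax relative to it.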

Series [6] relates to H69AR. Description: Reversal of Daunorubicin resistance in human NCI-H69AR cells assessed as Daunorubicin GI50 at 0.1 uM measured for 72 hrs by MTT assay. The series is classed as functional. An outline of the steps:
(§2)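 Reversal assay: resistant lines (A2780/ADR, H69AR, MDCK II BCRP) and parental lines seeded as for MTT assay with modulator solutions of 1, 10 and 100 µM added (final 0.1, 1, 10 µM) and daunorubicin (P-gp, MRP1) or SN-38 (BCRP) at final 10 nM–10 µM. 72 h, MTT read-out; GI50 by variable-slope fit. Resistance factor = resistant/sensitive GI50; potentiation factor = GI50 without/with modulator.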

Series [7] has as its system H69AR. Description: Antiproliferative activity against human NCI-H69AR cells assessed as reduction in cell viability measured for 72 hrs bt MTT assay. Format: functional.
The nature of series [8]: Potentiation factor, ratio of GI50 for daunorubicin resistant human A2780 ADR cells expressing P-gp cells to GI50 for reversal of daunorubicin resistance in human A2780 ADR cells assessed as daunorubicin GI50 at 10 uM (reference value: 1 uM). Format: functional. A digest of the protocol: as §2
A short description of series [9]: Sensitization of dog MDCK-II-BCRP cells expressing BCRP assessed as maximal sensitivity at 10 uM relative to control.
Series [10] has as its system H69AR. Description: Potentiation factor, ratio of GI50 for daunorubicin resistant human NCI-H69AR cells expressing MRP1 cells to GI50 for reversal of daunorubicin resistance in human NCI-H69AR cells assessed as daunorubicin GI50 at 0.1 uM (reference value: 1 uM). The series is classed as functional. An outline of the steps:
as §2

The nature of series [11]: Potentiation factor, ratio of GI50 for SN-38 resistant dog MDCK-II-BCRP cells expressing BCRP cells to GI50 for reversal of SN-38 resistance in dog MDCK-II-BCRP cells assessed as SN-38 GI50 at 0.1 uM (reference value: 1 uM). Format: functional, Canis lupus familiaris. A digest of the protocol: as §2
Series [12] deals with H69AR. Description: Potentiation factor, ratio of GI50 for daunorubicin resistant human NCI-H69AR cells expressing MRP1 cells to GI50 for reversal of daunorubicin resistance in human NCI-H69AR cells assessed as daunorubicin GI50 at 10 uM (reference value: 1 uM). Format: functional. An outline of the steps: as §2

Multidrug resistance-associated protein 1, sequence (P33527 whole entry): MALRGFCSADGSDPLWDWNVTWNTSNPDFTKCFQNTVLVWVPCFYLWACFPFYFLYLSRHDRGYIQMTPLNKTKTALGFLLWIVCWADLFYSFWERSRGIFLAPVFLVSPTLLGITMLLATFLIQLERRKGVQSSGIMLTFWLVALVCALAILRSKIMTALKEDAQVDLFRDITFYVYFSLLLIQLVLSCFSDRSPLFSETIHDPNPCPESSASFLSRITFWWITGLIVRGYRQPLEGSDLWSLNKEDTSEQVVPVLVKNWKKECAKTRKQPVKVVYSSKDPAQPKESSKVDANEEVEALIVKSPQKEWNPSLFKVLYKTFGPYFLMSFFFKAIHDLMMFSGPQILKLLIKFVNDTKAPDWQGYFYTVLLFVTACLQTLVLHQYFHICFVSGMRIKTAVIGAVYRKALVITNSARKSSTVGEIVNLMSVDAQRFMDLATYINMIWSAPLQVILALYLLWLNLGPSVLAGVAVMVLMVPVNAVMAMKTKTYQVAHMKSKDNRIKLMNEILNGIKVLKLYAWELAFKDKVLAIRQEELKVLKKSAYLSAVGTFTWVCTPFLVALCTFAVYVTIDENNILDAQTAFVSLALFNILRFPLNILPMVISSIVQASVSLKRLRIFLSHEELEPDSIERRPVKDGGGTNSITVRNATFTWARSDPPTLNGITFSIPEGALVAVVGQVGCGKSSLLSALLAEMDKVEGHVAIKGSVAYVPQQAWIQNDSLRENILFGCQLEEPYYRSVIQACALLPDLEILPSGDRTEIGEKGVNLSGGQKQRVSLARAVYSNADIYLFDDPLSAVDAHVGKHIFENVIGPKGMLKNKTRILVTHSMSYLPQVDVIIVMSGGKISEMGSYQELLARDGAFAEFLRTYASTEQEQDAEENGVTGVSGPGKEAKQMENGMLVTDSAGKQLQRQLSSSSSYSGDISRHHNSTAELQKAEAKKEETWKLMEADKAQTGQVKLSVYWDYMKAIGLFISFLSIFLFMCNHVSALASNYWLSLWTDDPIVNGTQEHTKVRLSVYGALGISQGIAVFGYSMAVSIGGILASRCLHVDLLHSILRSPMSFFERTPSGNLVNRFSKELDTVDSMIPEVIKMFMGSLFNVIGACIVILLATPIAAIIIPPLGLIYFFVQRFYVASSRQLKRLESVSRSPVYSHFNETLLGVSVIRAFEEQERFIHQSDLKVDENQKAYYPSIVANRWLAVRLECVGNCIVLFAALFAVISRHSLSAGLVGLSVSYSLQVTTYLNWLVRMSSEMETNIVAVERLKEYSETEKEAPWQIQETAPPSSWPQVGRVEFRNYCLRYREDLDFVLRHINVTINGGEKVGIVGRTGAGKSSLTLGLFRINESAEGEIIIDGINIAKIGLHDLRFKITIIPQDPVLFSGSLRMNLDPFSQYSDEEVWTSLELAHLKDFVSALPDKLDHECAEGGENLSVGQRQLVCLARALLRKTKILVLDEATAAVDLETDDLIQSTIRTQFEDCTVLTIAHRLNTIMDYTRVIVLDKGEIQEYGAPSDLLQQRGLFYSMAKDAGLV

On to `N#Cc1cn(CCCc2ccccc2)c2c(N3CCN(CCc4c[nH]c5ccccc45)CC3)ncnc12`, for which the selectivity ratio in the series on P-gp (ABCB1) was determined as 9.4; in the series on BCRP (ABCG2) [1] it was 14. The inhibition at 2 h, 10 µM against BCRP (ABCG2) [2] was more than 25%. The Activity in the series on H69AR [3] is 81%; in series [9] it was 140%. Moreover, in the series with H69AR [4], the EC50 was determined as 959 nM. The IC50 in series [5] is 501 nM. Moreover, the results for the GI50 in the series with H69AR [6] and with H69AR [7] were 2100 nM and 152 µM, respectively. Also, the RatioGI50 in series [8] is 13. Moreover, the PF in the series with H69AR [10] worked out at 1.8; in [11], 1.9; in the series on H69AR [12], 8.6.
